Tests used:
Type in all cases: functional
Mus musculus [1] = assay: Number of survivors on 30th day at dose 5 mg/kg/day in 10 mice implanted with P388 leukemia cell line; 0/10
Mus musculus [2] = assay: Number of survivors on 60th day at dose 10 mg/kg/day in 10 mice implanted with P388 leukemia cell line; 0/10
Mus musculus [3] = assay: Number of survivors on 30th day at dose 7.5 mg/kg/day in 10 mice implanted with P388 leukemia cell line; 0/10
Mus musculus [4] = assay: Number of survivors on 60th day at dose 7.5 mg/kg/day in 10 mice implanted with P388 leukemia cell line; 0/10
Mus musculus [5] = assay: Number of survivors on 30th day at dose 10 mg/kg/day in 10 mice implanted with P388 leukemia cell line; 0/10
Mus musculus [6] = assay: Number of survivors on 60th day at dose 5 mg/kg/day in 10 mice implanted with P388 leukemia cell line; 0/10
Mus musculus [7] = assay: Percent increase in life span at dose 5 mg/kg/day in 10 mice implanted with P388 leukemia cell line
Outline: (§1)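 Female DBA2 mice inoculated iv on day 0 with 10^4 P388 cells; single iv treatment on day 1 with drug as sulfate salt in physiological saline. Survival followed; %ILS from all deaths and survivors as (T/C × 100) − 100, maximal MST 30 days; survivors counted on days 30 and 60. Most experiments confirmed three times.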

Mus musculus [8] = assay: Percent increase in life span at dose 10 mg/kg/day in 10 mice implanted with P388 leukemia cell line; outline: as §1
Mus musculus [9] = assay: Percent increase in life span at dose 7.5 mg/kg/day in 10 mice implanted with P388 leukemia cell line
Mus musculus [10] = assay: Percent increase in life span at dose 60 mg/kg/day in 10 mice implanted with P388 leukemia cell line; outline: as §1
Mus musculus [11] = assay: Number of survivors on 60th day at dose 80 mg/kg/day in 8 mice implanted with P388 leukemia cell line; 0/8
Mus musculus [12] = assay: Number of survivors on 60th day at dose 60 mg/kg/day in 10 mice implanted with P388 leukemia cell line; 0/10; outline: as §1
Mus musculus [13] = assay: Percent increase in life span at dose 80 mg/kg/day in 10 mice implanted with P388 leukemia cell line; outline: as §1
Mus musculus [14] = assay: Number of survivors on 30th day at dose 60 mg/kg/day in 10 mice implanted with P388 leukemia cell line; 0/10
Mus musculus [15] = assay: Number of survivors on 30th day at dose 80 mg/kg/day in 8 mice implanted with P388 leukemia cell line; 0/8
Mus musculus [16] = assay: Percent increase in life span at dose 40 mg/kg/day in 10 mice implanted with P388 leukemia cell line; outline: as §1
Mus musculus [17] = assay: Number of survivors on 30th day at dose 40 mg/kg/day in 10 mice implanted with P388 leukemia cell line; 0/10
Mus musculus [18] = assay: Number of survivors on 60th day at dose 40 mg/kg/day in 10 mice implanted with P388 leukemia cell line; 0/10
Mus musculus [19] = assay: Percent increase in life span at dose 70 mg/kg/day in 10 mice implanted with P388 leukemia cell line; outline: as §1
Mus musculus [20] = assay: Number of survivors on 60th day at dose 55 mg/kg/day in 10 mice implanted with P388 leukemia cell line; 0/10
Mus musculus [21] = assay: Percent increase in life span at dose 55 mg/kg/day in 10 mice implanted with P388 leukemia cell line; outline: as §1
Mus musculus [22] = assay: Number of survivors on 30th day at dose 65 mg/kg/day in 10 mice implanted with P388 leukemia cell line; 0/10
Mus musculus [23] = assay: Percent increase in life span at dose 65 mg/kg/day in 10 mice implanted with P388 leukemia cell line; outline: as §1
Mus musculus [24] = assay: Number of survivors on 60th day at dose 70 mg/kg/day in 10 mice implanted with P388 leukemia cell line; 0/10
Mus musculus [25] = assay: Number of survivors on 30th day at dose 80 mg/kg/day in 10 mice implanted with P388 leukemia cell line; 0/10
Mus musculus [26] = assay: Number of survivors on 30th day at dose 55 mg/kg/day in 10 mice implanted with P388 leukemia cell line; 0/10
Mus musculus [27] = assay: Number of survivors on 30th day at dose 70 mg/kg/day in 10 mice implanted with P388 leukemia cell line; 0/10
Mus musculus [28] = assay: Number of survivors on 60th day at dose 65 mg/kg/day in 10 mice implanted with P388 leukemia cell line; 0/10
Mus musculus [29] = assay: Number of survivors on 60th day at dose 80 mg/kg/day in 10 mice implanted with P388 leukemia cell line; 0/10

CCOC(=O)[C@H](CO)NC(=O)[C@@]1(O)[C@H](O)[C@]2(CC)C=CCN3CC[C@@]4(c5cc([C@@]6(C(=O)OC)C[C@H]7C[N@](CCc8c6[nH]c6ccccc86)C[C@](O)(CC)C7)c(OC)cc5N(C)[C@@]14C)[C@@H]32
Survivors (Mus musculus [1]): 0 | Survivors (Mus musculus [2]): 0 | Survivors (Mus musculus [3]): 0 | Survivors (Mus musculus [4]): 0 | Survivors (Mus musculus [5]): 0 | Survivors (Mus musculus [6]): 0 | ILS at 5 mg/kg/day (Mus musculus [7]): 16% | ILS at 10 mg/kg/day (Mus musculus [8]): 32% | ILS at 7.5 mg/kg/day (Mus musculus [9]): 26%

CCCCCCCCOC(=O)[C@H](CC(C)C)NC(=O)[C@@]1(O)[C@H](O)[C@]2(CC)C=CCN3CC[C@@]4(c5cc([C@@]6(C(=O)OC)C[C@H]7C[N@](CCc8c6[nH]c6ccccc86)C[C@](O)(CC)C7)c(OC)cc5N(C)[C@@]14C)[C@@H]32
ILS at 60 mg/kg/day (Mus musculus [10]): 7.8% | Survivors (Mus musculus [11]): 0 | Survivors (Mus musculus [12]): 0 | ILS at 80 mg/kg/day (Mus musculus [13]): 9.5% | Survivors (Mus musculus [14]): 0 | Survivors (Mus musculus [15]): 0 | ILS at 40 mg/kg/day (Mus musculus [16]): -0.9% | Survivors (Mus musculus [17]): 0 | Survivors (Mus musculus [18]): 0

CCCCOC(=O)[C@H](CC(C)C)NC(=O)[C@@]1(O)[C@H](O)[C@]2(CC)C=CCN3CC[C@@]4(c5cc([C@@]6(C(=O)OC)C[C@H]7C[N@](CCc8c6[nH]c6ccccc86)C[C@](O)(CC)C7)c(OC)cc5N(C)[C@@]14C)[C@@H]32
ILS at 70 mg/kg/day (Mus musculus [19]): 26.7% | ILS at 60 mg/kg/day (Mus musculus [10]): 26% | Survivors (Mus musculus [20]): 0 | ILS at 55 mg/kg/day (Mus musculus [21]): 23% | Survivors (Mus musculus [12]): 0 | Survivors (Mus musculus [22]): 0 | ILS at 80 mg/kg/day (Mus musculus [13]): 27.6% | Survivors (Mus musculus [14]): 0 | ILS at 65 mg/kg/day (Mus musculus [23]): 13.8% | Survivors (Mus musculus [24]): 0 | Survivors (Mus musculus [25]): 0 | Survivors (Mus musculus [26]): 0 | Survivors (Mus musculus [27]): 0 | Survivors (Mus musculus [28]): 0 | Survivors (Mus musculus [29]): 0

From ChEMBL document CHEMBL1122917, “Vinblastin-23-oyl amino acid derivatives: chemistry, physicochemical data, toxicity, and antitumor activities against P388 and L1210 leukemias” (J Med Chem, 1985)
